Source: ChEMBL document CHEMBL3392996, “Non-transpeptidase binding arylthioether β-lactams active against Mycobacterium tuberculosis and Moraxella catarrhalis” (2015)
In brackets after ≈: the same amount, converted by molar mass.

Experiments:
Format in all cases: functional
Moraxella catarrhalis [1] = assay: Bactericidal activity against Moraxella catarrhalis clinical isolates incubated for 48 hrs by microdilution broth method and standard plating method
In short: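 Broth microdilution in Mueller-Hinton broth, 2-fold series from 500 to 15.6 μg/ml, with DMSO-only controls, 37 °C for 48 h. Wells showing no growth were plated (10 μL) on MH agar. MBC was the lowest concentration giving no growth on plating. Run in quadruplicate.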

Moraxella catarrhalis [2] = assay: Antimicrobial activity against Moraxella catarrhalis clinical isolates incubated for 48 hrs by microdilution broth method
In short: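 Stocks in DMSO were diluted at least 10-fold into Mueller-Hinton broth, then 2-fold serially diluted in MH from 500 to 15.6 μg/ml. Bacteria were added, with DMSO-only dilution controls, and incubated at 37 °C for 48 h. Growth was scored at 24 and 48 h. MIC was the lowest concentration with no growth. Run in quadruplicate.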

[3] = test system: Mycobacterium tuberculosis; assay: Antimicrobial activity against Mycobacterium tuberculosis H37Rv incubated for 48 hrs by microdilution broth method

Structure (SMILES) | MBC (Moraxella catarrhalis [1]) [µg/mL] | MIC (Moraxella catarrhalis [2]) [µg/mL] | MIC [3] [µg/mL]
O=C1CC(Sc2cccs2)N1 (racemic) | 100 (≈ 540 µM) | 25 (≈ 135 µM) | 6.25 (≈ 33.7 µM)
O=C1CC(Sc2ccc(F)cc2F)N1 (racemic) | 3.13 (≈ 14.5 µM) | 1.5 (≈ 6.97 µM) | 3.13 (≈ 14.5 µM)
O=C1CC(Sc2ccc(F)c(F)c2)N1 (racemic) | 50 (≈ 232 µM) | 50 (≈ 232 µM) | 50 (≈ 232 µM)
O=C1CC(Sc2c(F)c(F)c(F)c(F)c2F)N1 (racemic) | 1.5 (≈ 5.57 µM) | 1.5 (≈ 5.57 µM) | > 100
O=C1CC(Sc2ccc(F)cc2Cl)N1 (racemic) | 50 (≈ 216 µM) | 12.5 (≈ 54 µM) | 25 (≈ 108 µM)
O=C1CC(Sc2ccc(F)c(Cl)c2)N1 (racemic) | 25 (≈ 108 µM) | 12.5 (≈ 54 µM) | 25 (≈ 108 µM)
O=C1CC(Sc2ccc(Cl)cc2Cl)N1 (racemic) | 6.25 (≈ 25.2 µM) | 6.25 (≈ 25.2 µM) | 25 (≈ 101 µM)
O=C1CC(Sc2ccc([N+](=O)[O-])cc2)N1 (racemic) | 12.5 (≈ 55.7 µM) | 6.25 (≈ 27.9 µM) | 25 (≈ 111 µM)
O=C1CC(Sc2ccccc2C(F)(F)F)N1 (racemic) | 1.5 (≈ 6.07 µM) | 1.5 (≈ 6.07 µM) | ≥ 100
O=C1CC(Sc2ccc(C(F)(F)F)cc2)N1 (racemic) | 100 (≈ 404 µM) | 100 (≈ 404 µM) | 12.5 (≈ 50.6 µM)
O=C1CC(Sc2cc(C(F)(F)F)cc(C(F)(F)F)c2)N1 (racemic) | 100 (≈ 317 µM) | 12.5 (≈ 39.7 µM) | > 100
COc1ccccc1SC1CC(=O)N1 (racemic) | > 200 | 100 (≈ 478 µM) | 250 (≈ 1190 µM)
COc1cccc(SC2CC(=O)N2)c1 (racemic) | > 200 | 100 (≈ 478 µM) | > 100
COc1ccc(SC2CC(=O)N2)cc1 (racemic) | > 200 | 200 (≈ 956 µM) | 100 (≈ 478 µM)
COc1ccc(OC)c(SC2CC(=O)N2)c1 (racemic) | > 200 | 100 (≈ 418 µM) | 250 (≈ 1040 µM)
COc1ccc(SC2CC(=O)N2)cc1OC (racemic) | 200 (≈ 836 µM) | 200 (≈ 836 µM) | 250 (≈ 1040 µM)
